Active and inactive are the calls of the source. The rule behind the calls is not given here.
Experiments:
A-375 [1] = assay: Cytotoxicity against human A-375 cells assessed as inhibition of cell proliferation measured after 48 hrs by MTS assay; assay type: functional, cell-based; conditions: A-375, 48 h
Outline: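 Cells were exposed to a dose range of inhibitor for 48 h, and viability was read by MTS assay in triplicate. GI50 was taken as the concentration giving 50% growth inhibition, averaged from three independent experiments. A375 was cultured in RPMI-1640 with Glutamax. A549 and NCI-H157 were kept in RPMI-1640, and MIA PaCa-2 and U87-MG in DMEM.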

[2] = molecular target: T1, Signal transducer and activator of transcription 3 (Homo sapiens, UniProt P40763); assay: Displacement of FAM-labeled 5-GpYLPQTV-NH2 from recombinant GST-tagged STAT3 (unknown origin) preincubated for 30 mins followed by FAM-labeled 5-GpYLPQTV-NH2 addition and measured after 30 mins by fluorescence assay; conditions: for inhibition: time 60.0 min
T1 sequence (P40763 whole entry): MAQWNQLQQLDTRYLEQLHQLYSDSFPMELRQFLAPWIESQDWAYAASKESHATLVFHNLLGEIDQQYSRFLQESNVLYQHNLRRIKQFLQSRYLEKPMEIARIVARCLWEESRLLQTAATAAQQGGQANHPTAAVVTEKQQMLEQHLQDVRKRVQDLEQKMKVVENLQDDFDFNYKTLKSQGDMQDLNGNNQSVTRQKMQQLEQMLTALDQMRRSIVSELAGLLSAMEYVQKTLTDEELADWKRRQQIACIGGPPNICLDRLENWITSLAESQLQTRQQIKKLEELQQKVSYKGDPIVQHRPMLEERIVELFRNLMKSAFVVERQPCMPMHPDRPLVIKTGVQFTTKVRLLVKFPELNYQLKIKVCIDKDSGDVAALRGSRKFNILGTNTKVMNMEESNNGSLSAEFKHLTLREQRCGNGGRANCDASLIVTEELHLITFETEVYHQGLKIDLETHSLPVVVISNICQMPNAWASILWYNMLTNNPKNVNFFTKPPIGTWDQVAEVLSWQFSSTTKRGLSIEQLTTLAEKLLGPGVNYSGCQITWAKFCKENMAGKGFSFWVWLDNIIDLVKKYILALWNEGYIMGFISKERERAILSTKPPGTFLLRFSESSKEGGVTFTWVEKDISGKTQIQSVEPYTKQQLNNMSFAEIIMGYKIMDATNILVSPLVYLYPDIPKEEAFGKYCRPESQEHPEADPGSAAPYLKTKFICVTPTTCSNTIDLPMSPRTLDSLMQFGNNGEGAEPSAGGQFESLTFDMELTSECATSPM
Outline: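 GST-STAT3 (2 µM) was bound to GST beads for 1 h at 4 °C in PBS with 0.1% β-mercaptoethanol, then washed. Bead slurry was incubated with compound dilutions (2.25% DMSO, duplicate) and FAM-GpYLPQTV-NH2 peptide. Resin was washed by vacuum filtration and fluorescence read at ex 485/em 535 nm. % displacement was set against the no-compound signal; two independent experiments.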

[3] = molecular target: Tyrosine-protein kinase JAK2 (Homo sapiens) (UniProt O60674); assay: Inhibition of JAK2 phosphorylation in human A-375 cells at 5 to 50 uM after 12 hrs by Western blotting analysis; assay type: cell-based; conditions: dose 5-50 µM
Chain of Tyrosine-protein kinase JAK2 (Homo sapiens) (O60674 whole entry): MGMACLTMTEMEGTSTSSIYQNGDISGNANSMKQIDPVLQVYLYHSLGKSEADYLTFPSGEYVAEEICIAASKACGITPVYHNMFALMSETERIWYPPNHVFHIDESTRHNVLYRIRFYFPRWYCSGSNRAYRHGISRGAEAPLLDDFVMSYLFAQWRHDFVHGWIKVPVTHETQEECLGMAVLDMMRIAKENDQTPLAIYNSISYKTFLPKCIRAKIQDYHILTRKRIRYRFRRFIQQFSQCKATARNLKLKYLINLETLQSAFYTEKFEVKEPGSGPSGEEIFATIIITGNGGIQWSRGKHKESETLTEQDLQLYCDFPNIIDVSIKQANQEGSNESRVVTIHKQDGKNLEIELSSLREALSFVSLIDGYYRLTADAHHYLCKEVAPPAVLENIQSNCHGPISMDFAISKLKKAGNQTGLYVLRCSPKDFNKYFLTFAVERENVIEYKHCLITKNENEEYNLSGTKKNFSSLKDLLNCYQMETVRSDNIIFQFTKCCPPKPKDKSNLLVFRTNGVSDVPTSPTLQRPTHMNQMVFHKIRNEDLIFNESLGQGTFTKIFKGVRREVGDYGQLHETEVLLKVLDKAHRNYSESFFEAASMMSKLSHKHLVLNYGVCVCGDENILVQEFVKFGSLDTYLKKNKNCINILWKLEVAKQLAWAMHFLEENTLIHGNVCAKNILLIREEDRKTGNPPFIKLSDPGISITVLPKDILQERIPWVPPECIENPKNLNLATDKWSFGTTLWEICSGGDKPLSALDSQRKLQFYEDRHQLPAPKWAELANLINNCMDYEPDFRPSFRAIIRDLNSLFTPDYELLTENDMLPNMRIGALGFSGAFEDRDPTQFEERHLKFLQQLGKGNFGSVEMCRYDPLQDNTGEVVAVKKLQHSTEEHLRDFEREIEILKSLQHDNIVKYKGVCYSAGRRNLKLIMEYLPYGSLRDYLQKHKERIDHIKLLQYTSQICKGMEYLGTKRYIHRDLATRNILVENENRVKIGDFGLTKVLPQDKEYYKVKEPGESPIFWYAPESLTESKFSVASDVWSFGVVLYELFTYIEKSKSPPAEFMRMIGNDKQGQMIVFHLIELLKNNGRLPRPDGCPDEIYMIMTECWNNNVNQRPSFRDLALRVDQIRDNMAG
Outline: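 A375 cells were treated with 0, 5, 10 or 25 µM overnight (methods state 12 h) in RPMI-1640 with Glutamax. Lysates (60 µg protein) were run on 10% SDS-PAGE and immunoblotted for phospho-JAK2 or phospho-ERK1/2, with actin and/or vinculin as loading controls; performed twice.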

[4] = molecular target: Signal transducer and activator of transcription 5A (Homo sapiens) (UniProt P42229); assay: Inhibition of STAT5 phosphorylation at Y694 residues in human A-375 cells at 50 uM after 20 hrs by Western blotting analysis; assay type: cell-based
Chain of Signal transducer and activator of transcription 5A (Homo sapiens) (P42229 whole entry): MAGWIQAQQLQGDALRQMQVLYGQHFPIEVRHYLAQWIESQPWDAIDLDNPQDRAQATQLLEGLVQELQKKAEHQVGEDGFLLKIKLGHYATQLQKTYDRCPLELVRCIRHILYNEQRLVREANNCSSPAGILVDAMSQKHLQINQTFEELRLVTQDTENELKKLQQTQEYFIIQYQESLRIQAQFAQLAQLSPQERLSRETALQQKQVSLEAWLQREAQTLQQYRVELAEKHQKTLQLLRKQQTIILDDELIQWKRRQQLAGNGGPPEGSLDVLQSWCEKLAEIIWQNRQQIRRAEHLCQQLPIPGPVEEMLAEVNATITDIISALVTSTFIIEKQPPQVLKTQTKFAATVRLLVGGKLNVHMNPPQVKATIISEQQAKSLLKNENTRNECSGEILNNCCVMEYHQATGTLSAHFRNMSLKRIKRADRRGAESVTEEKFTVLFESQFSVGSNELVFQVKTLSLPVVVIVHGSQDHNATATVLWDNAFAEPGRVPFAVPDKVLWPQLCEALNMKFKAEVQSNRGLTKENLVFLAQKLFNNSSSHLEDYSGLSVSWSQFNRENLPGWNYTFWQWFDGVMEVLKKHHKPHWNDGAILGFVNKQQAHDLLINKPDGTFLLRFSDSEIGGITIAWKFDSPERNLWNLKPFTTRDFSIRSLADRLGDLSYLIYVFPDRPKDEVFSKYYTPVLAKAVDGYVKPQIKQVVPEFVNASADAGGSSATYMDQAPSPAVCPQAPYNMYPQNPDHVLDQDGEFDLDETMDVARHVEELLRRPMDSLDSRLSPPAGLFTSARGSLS
Outline: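 A375 cells exposed to a dose range of inhibitor for 20 h (overnight), up to 50 µM; lysates immunoblotted for phospho-STAT1 Y701, phospho-STAT5 Y694 and phospho-STAT6 Y641, with actin and/or vinculin as loading controls.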

[5] = molecular target: T1, Signal transducer and activator of transcription 3; assay: Inhibition of IRDY 700 oligonucleotide binding to STAT3 in human A-375 cell nuclear extract measured after overnight incubation by electrophoretic mobility shift assay; conditions: dose 10-25 µM
Outline: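 A375 cells were treated overnight with inhibitor doses or DMSO in full RPMI. Nuclear extracts were prepared by low-salt lysis followed by high-salt extraction, with protease and phosphatase inhibitors. EMSA used 5 µg extract per reaction with IRDye 700 STAT3 consensus oligo; competitor and mutant oligos served as controls, and a STAT3-immunoprecipitated extract was included.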

A-375 [6] = assay: Inhibition of colony formation in human A-375 cells measured over 10 days by crystal violet staining based assay; assay type: functional, cell-based; conditions: dose 0.1-10 µM, time 10.0 day
Outline: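 A375 cells seeded at 2500/well in RPMI with 5% FBS, settled overnight, then given a dose series and grown 14 days (10 days in the results text). Fixed in 4% paraformaldehyde for 15 min, stained with 0.2% crystal violet in 20% methanol for 10 min, washed and imaged. Experiment run twice.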

A-375 [7] = assay: Cell cycle arrest in human A-375 cells assessed as increase in accumulation at G1-phase measured after 24 hrs by […]; assay type: functional, cell-based; conditions: dose 10-25 µM
A-375 [8] = assay: Cell cycle arrest in human A-375 cells assessed as accumulation at G1-phase at 10 uM measured after 24 hrs by […] (reference value: 55.5 to 56.2%); assay type: functional
A-375 [9] = assay: Cell cycle arrest in human A-375 cells assessed as accumulation at S-phase at 25 uM measured after 24 hrs by […] (reference value: 33.6 to 33.7%); assay type: functional
A-375 [10] = assay: Up regulation of p27kip1 expression in human A-375 cells measured after 24 hrs by Western blot analysis; assay type: functional, cell-based; conditions: dose 5-50 µM
Outline: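 A375 cells treated overnight (same as cell-cycle treatment, 24 h) with different doses, then lysed and immunoblotted for p27kip1, PAX3 and Cyclin D1.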

[11] = molecular target: T1, Signal transducer and activator of transcription 3; assay: Inhibition of STAT3 phosphorylation at Y705 residue in human SB-590885-resistant 451Lu cells measured after 12 hrs by Western blot analysis; conditions: dose 10-25 µM
Outline: (§1)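 451 Lu and MEL 1617 pairs, sensitive and resistant; resistant lines maintained in RPMI with 1 µM PLX4720. Treated with 10 and 25 µM for 12 h versus DMSO. Lysates (60 µg protein, 10% SDS-PAGE) immunoblotted for Ser727- and Tyr705-phospho-STAT3, total STAT3, total PAX3, with actin.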

[12] = molecular target: T1, Signal transducer and activator of transcription 3; assay: Inhibition of STAT3 in human SB-590885-sensitive 451Lu cells assessed as reduction in PAX3 expression measured after 12 hrs by Western blot analysis; conditions: dose 10-25 µM; outline: as §1
[13] = molecular target: T1, Signal transducer and activator of transcription 3; assay: Inhibition of STAT3 in human SB-590885-resistant 451Lu cells assessed as reduction in PAX3 expression measured after 12 hrs by Western blot analysis; conditions: dose 10-25 µM; outline: as §1
[14] = molecular target: T1, Signal transducer and activator of transcription 3; assay: Inhibition of STAT3 phosphorylation at Y705 residue in human SB-590885-resistant MEL1617 cells at 10 to 25 uM measured after 12 hrs by Western blot analysis; assay type: cell-based; conditions: dose 10-25 µM; outline: as §1
[15] = molecular target: T1, Signal transducer and activator of transcription 3; assay: Inhibition of STAT3 phosphorylation at Y705 residue in human SB-590885-sensitive MEL1617 cells at 10 to 25 uM measured after 12 hrs by Western blot analysis; assay type: cell-based; conditions: dose 10-25 µM; outline: as §1
[16] = molecular target: T1, Signal transducer and activator of transcription 3; assay: Inhibition of STAT3 in human SB-590885-resistant MEL1617 cells assessed as reduction in PAX3 expression at 10 to 25 uM measured after 12 hrs by Western blot analysis; assay type: cell-based; conditions: dose 10-25 µM; outline: as §1
[17] = molecular target: T1, Signal transducer and activator of transcription 3; assay: Inhibition of STAT3 in human SB-590885-sensitive 451Lu cells assessed as reduction in STAT3 transcriptional activity measured after 12 hrs by Dual-luciferase reporter gene assay
Outline: (§2)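 Cells co-transfected with inducible STAT3-responsive firefly luciferase and constitutive Renilla luciferase constructs (40:1) using Lipofectamine 3000. After 48 h, dose series in DMSO vehicle applied for 12 h, followed by dual-luciferase readout. Firefly signal normalized to Renilla and compared with untreated cells. Run in triplicate; IC50 taken from dose–response curves.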

[18] = molecular target: T1, Signal transducer and activator of transcription 3; assay: Inhibition of STAT3 in human SB-590885-resistant MEL1617 cells assessed as reduction in STAT3 transcriptional activity measured after 12 hrs by Dual-luciferase reporter gene assay; assay type: cell-based; outline: as §2
[19] = Antiproliferative activity against human SB-590885-resistant 451Lu cells assessed as reduction in cell viability measured after 48 hrs by MTS assay; assay type: functional; conditions: Homo sapiens, 451Lu, 48 h; read-out: IC50
Outline: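 Melanoma lines were grown in RPMI-1640 with Glutamax at 37 °C and 5% CO2. The resistant 451 Lu-R and MEL 1617-R sublines were maintained with 1 µM PLX4720. Cells were incubated with vehicle or inhibitor over a dose range, and viability was read by MTS assay in triplicate.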

IC50 [2] [µM] | inhibition [2] | inhibition [3] | inhibition [4] | inhibition [5] | inhibition [11] | inhibition [12] | inhibition [13] | inhibition [14] | inhibition [15] | inhibition [16] | IC50 [17] [µM] | IC50 [18] [µM] | SMILES | IC50 (A-375 [1]) [µM] | inhibition (A-375 [6]) | Activity (A-375 [7]) | Activity (A-375 [8]) [%] | Activity (A-375 [9]) [%] | Activity (A-375 [10]) | IC50 [19] [µM]
0.25 | Dose-dependent effect | inactive | inactive | Dose-dependent effect | Dose-dependent effect | Dose-dependent effect | Dose-dependent effect | Active | Active | Active | 7.9 | 15.6 | C=CCn1c(SCC(=O)Nc2ccc(/C(C)=N\O)cc2)nnc1-c1cc(-c2ccc(Cl)cc2)nc2ccccc12 | 1.9 | Dose-dependent effect | Dose-dependent effect | 56.7 | 21.4 | Dose-dependent effect | 47
0.32 | Dose-dependent effect | inactive | inactive | Dose-dependent effect | Dose-dependent effect | Dose-dependent effect | Dose-dependent effect | Active | Active | Active | 6.3 | 9.9 | C=CCn1c(SCC(=O)Nc2ccc(/C(C)=N\O)cc2)nnc1-c1cc(-c2ccccc2)nc2ccccc12 | 7.7 | Dose-dependent effect | Dose-dependent effect | 63 | 12.3 | Dose-dependent effect | 7.8
